Test results from ChEMBL document CHEMBL3797089, “Morusin Induces TRAIL Sensitization by Regulating EGFR and DR5 in Human Glioblastoma Cells” (J Nat Prod, 2016).
Calls of active or inactive are those of the source. The calls are words filed in the database; no cut-off is given here.

Legend:
[1] = system: U-251; assay: Effect on DcR1 expression in human U251MG cells upto 25 uM after 24 hrs by Western blot analysis; type: functional, cell-based
Outline: (§1)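 Cells exposed to a range of morusin concentrations for 24 h. Cell extracts immunoblotted for DR4, DR5, DcR1 and DcR2, with β-actin as internal control and HRP-conjugated secondary antibodies (1:5000).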

[2] = system: U-87 MG; assay: Effect on DcR1 expression in human U87MG cells upto 25 uM after 24 hrs by Western blot analysis; type: functional, cell-based; conditions: U-87MG ATCC; outline: as §1
[3] = system: U-251; assay: Induction of DR4 expression in human U251MG cells at 25 uM after 24 hrs by FITC-conjugated flow cytometric analysis; type: functional, cell-based
Outline: (§2)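 Cells given 25 μM morusin for 24 h, then stained on ice for 30 min with 0.5 μg/mL FITC-conjugated anti-DR4, anti-DR5 or isotype IgG in FACS buffer. Surface expression read by flow cytometry.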

[4] = Reduction of survivin mRNA expression in human U87MG cells after 24 hrs by RT-qPCR analysis; type: functional, cell-based; conditions: U-87MG ATCC
Outline: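 U87MG cells were treated with graded morusin for 24 h. Total RNA was extracted with TRI Reagent, and 1 μg was reverse transcribed. XIAP and survivin mRNA were quantified by RT-qPCR, normalized to GAPDH. Results are mean ± SD from at least three independent experiments; unpaired t-test.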

[5] = Reduction of survivin expression in human U87MG cells after 24 hrs by Western blot analysis; type: functional, cell-based; conditions: U-87MG ATCC
Outline: (§3)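 U87MG (MEM) and U373MG (RPMI) cells were given graded morusin concentrations for 24 h. Whole-cell extracts were immunoblotted for anti-apoptotic proteins, with β-actin as loading control.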

[6] = system: U373 MG; assay: Effect on DcR1 expression in human U373MG cells upto 25 uM after 24 hrs by Western blot analysis; type: functional, cell-based; conditions: U-373MG ATCC; outline: as §1
[7] = Reduction of XIAP mRNA expression in human U87MG cells at 25 uM by RT-qPCR analysis; type: functional, cell-based; conditions: U-87MG ATCC, TDE = time-dependent effect
Outline: (§4)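 U87MG cells were exposed to 25 μM morusin over a time course. Total RNA (1 μg) was reverse transcribed, and XIAP and survivin transcripts were measured by RT-qPCR against GAPDH. Results are mean ± SD from at least three independent experiments.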

[8] = target: Epidermal growth factor receptor (Homo sapiens) (UniProt P00533); assay: Inhibition of EGFR phosphorylation in human U373MG cells measured up to 25 uM after 24 hrs by Western blot analysis; type: cell-based; conditions: U-373MG ATCC
Outline: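 U87MG and U373MG exposed to a range of morusin concentrations for 24 h. Whole-cell lysates immunoblotted for phosphorylated EGFR, with β-actin as internal control.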

[9] = system: T98G; assay: Induction of apoptosis in human T98G cells assessed as increase in cleaved caspase 9 levels at 2.5 uM after 24 hrs by Western blot analysis in presence of TRAIL; type: functional, cell-based
Outline: (§5)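 U87MG and T98G given TRAIL 25 ng/mL plus morusin 2.5 μM together for 24 h; single-agent arms used TRAIL 50 ng/mL or morusin 5 μM. Lysates immunoblotted for cleaved caspase 3, 8, 9 and cleaved PARP, with β-actin as internal control.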

[10] = system: LN-18; assay: Effect on DR4 expression in human LN18 cells upto 25 uM after 24 hrs by Western blot analysis; type: functional, cell-based; outline: as §1
[11] = Cytotoxicity against human U373MG cells assessed as reduction in cell viability after 24 hrs by MTT assay; type: functional, cell-based, U-373MG ATCC; conditions: U373 MG
Outline: (§6)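 Seeded 3–5 × 10^3 cells/well, treated the next day with a range of morusin (DMSO stock) for 24 h, 37 °C, 5% CO2. Then fresh medium with 1 mg/mL MTT for 2 h at 37 °C, lysis buffer overnight at 37 °C, OD 570 nm. Mean ± SD from at least three independent experiments in triplicate.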

[12] = Reduction of XIAP expression in human U87MG cells after 24 hrs by Western blot analysis; type: functional, cell-based; conditions: U-87MG ATCC; outline: as §3
[13] = Cytotoxicity against human U251MG cells assessed as reduction in cell viability after 24 hrs by MTT assay; type: functional, cell-based; conditions: U-251, 24 h; outline: as §6
[14] = system: U373 MG; assay: Induction of DR5 expression in human U373MG cells after 24 hrs by Western blot analysis; type: functional, cell-based; conditions: U-373MG ATCC; outline: as §1
[15] = system: T98G; assay: Induction of apoptosis in human T98G cells assessed as increase in cleaved caspase 3 levels at 2.5 uM after 24 hrs by Western blot analysis in presence of TRAIL; type: functional, cell-based; outline: as §5
[16] = Cytotoxicity against human U373MG cells assessed as reduction in cell viability measured up to 20 uM after 24 hrs by MTT assay in presence of TRAIL; type: functional, U-373MG ATCC
Outline: (§7)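 MTT viability. 3–5 × 10^3 cells/well, treated the next day with TRAIL 100 ng/mL plus increasing morusin concentrations for 24 h. 1 mg/mL MTT for 2 h at 37 °C, lysis overnight, OD 570 nm. Living-cell fractions were used for combination index analysis. Mean ± SD, at least three independent experiments.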

[17] = Reduction of EGFR expression in human LN18 cells at 25 uM after 24 hrs by Western blot analysis; type: functional, cell-based; conditions: LN-18
Outline: (§8)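 LN18, U87MG, T98G, U251MG and U373MG glioblastoma cells were exposed to morusin for 24 h. Cells were maintained in DMEM, MEM or RPMI with 10% FBS at 37 °C and 5% CO2. Whole-cell lysates were Western blotted for receptor proteins, with β-actin as internal control.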

[18] = Reduction of survivin mRNA expression in human U87MG cells at 25 uM by RT-qPCR analysis; type: functional, cell-based; conditions: U-87MG ATCC, TDE = time-dependent effect; outline: as §4
[19] = system: U373 MG; assay: Induction of DR4 expression in human U373MG cells at 25 uM after 24 hrs by FITC-conjugated flow cytometric analysis; type: functional, cell-based; conditions: U-373MG ATCC; outline: as §2
[20] = system: U-87 MG; assay: Induction of DR5 expression in human U87MG cells at 25 uM by Western blot analysis; type: functional, cell-based; conditions: U-87MG ATCC, TDE = time-dependent effect
Outline: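 Time course: U87MG and U373MG cells held at 25 μM morusin for the times indicated. Extracts immunoblotted (cIAP1 or DR5), with β-actin as loading control.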

[21] = system: U-87 MG; assay: Induction of DR5 mRNA expression in human U87MG cells at 25 uM after 24 hrs by RT-qPCR analysis; type: functional, cell-based; conditions: U-87MG ATCC
Outline: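 U87MG held at 25 μM morusin for the times indicated. Total RNA extracted; 1 μg reverse transcribed; DR5 mRNA measured by RT-qPCR against GAPDH. Mean ± SD.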

[22] = Reduction of EGFR expression in human U373MG cells at 25 uM after 24 hrs by Western blot analysis; type: functional, cell-based; conditions: U-373MG ATCC; outline: as §8
[23] = Cytotoxicity against human U251MG cells assessed as reduction in cell viability measured up to 20 uM after 24 hrs by MTT assay in presence of TRAIL; type: functional, U-251; outline: as §7
[24] = system: LN-18; assay: Induction of DR5 expression in human LN18 cells after 24 hrs by Western blot analysis; type: functional, cell-based; outline: as §1
[25] = system: LN-18; assay: Effect on DcR1 expression in human LN18 cells upto 25 uM after 24 hrs by Western blot analysis; type: functional, cell-based; outline: as §1
[26] = system: T98G; assay: Induction of apoptosis in human T98G cells assessed as increase in cleaved caspase 8 levels at 2.5 uM after 24 hrs by Western blot analysis in presence of TRAIL; type: functional, cell-based; outline: as §5
[27] = system: U373 MG; assay: Effect on DcR2 expression in human U373MG cells upto 25 uM after 24 hrs by Western blot analysis; type: functional, cell-based; conditions: U-373MG ATCC; outline: as §1
[28] = system: T98G; assay: Cytotoxicity against human T98G cells assessed as reduction in cell viability after 24 hrs by MTT assay; type: functional, cell-based; outline: as §6

Epidermal growth factor receptor (Homo sapiens), sequence (P00533 whole entry): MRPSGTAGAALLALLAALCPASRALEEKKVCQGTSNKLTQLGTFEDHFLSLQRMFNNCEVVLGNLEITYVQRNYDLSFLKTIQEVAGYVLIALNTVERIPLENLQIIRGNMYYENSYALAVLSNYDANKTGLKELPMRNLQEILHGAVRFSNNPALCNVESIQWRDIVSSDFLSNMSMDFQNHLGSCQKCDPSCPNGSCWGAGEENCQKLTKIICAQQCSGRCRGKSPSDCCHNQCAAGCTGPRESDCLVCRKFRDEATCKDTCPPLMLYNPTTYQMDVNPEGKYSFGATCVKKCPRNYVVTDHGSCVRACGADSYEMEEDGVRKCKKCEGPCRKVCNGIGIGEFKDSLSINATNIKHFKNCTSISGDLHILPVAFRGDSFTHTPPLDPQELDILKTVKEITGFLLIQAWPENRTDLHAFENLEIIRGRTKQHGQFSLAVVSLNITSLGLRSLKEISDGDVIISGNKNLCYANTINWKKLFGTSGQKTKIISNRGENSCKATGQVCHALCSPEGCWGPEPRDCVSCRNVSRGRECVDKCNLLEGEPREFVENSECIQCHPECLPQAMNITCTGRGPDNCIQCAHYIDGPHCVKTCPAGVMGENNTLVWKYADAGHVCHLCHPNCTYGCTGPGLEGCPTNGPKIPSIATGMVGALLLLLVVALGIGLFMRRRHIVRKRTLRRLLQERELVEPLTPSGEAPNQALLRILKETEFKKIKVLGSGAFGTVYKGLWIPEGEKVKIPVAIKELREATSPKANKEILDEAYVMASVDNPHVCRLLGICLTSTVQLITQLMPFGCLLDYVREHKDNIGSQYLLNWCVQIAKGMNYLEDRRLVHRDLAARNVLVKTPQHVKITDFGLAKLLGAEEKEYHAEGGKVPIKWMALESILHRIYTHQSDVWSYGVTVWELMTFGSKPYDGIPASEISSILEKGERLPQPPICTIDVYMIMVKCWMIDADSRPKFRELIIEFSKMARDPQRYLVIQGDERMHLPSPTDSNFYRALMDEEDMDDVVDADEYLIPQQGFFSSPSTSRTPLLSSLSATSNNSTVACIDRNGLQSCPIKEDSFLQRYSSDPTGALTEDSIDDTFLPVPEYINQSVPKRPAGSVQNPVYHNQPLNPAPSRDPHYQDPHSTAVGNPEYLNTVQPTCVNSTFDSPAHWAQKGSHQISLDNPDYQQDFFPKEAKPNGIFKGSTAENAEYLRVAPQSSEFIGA

CC(C)=CCc1c(-c2ccc(O)cc2O)oc2c3c(cc(O)c2c1=O)OC(C)(C)C=C3 [MORUSIN]
Activity [1]: inactive
Activity [2]: inactive
Activity [3]: inactive
Activity [4]: Dose-dependent effect
inhibition [5]: Dose-dependent effect
Activity [6]: inactive
Activity [7]: tde
inhibition [8]: Active
Activity [9]: Active
Activity [10]: inactive
IC50 [11]: 24 µM
inhibition [12]: Dose-dependent effect
IC50 [13]: 24 µM
Activity [14]: Dose-dependent effect
Activity [15]: Active
CI [16]: <0.8
Activity [17]: Active
Activity [18]: tde
Activity [19]: inactive
Activity [20]: tde
Activity [21]: Active
Activity [22]: Active
CI [23]: <0.8
Activity [24]: Dose-dependent effect
Activity [25]: inactive
Activity [26]: Active
Activity [27]: inactive
IC50 [28]: 24 µM
